The values below come from article PMC5199614 (Journal of bone and mineral research : the official journal …, 2016).

The nature of data set [1]: Persistence of injected ligand in mouse blood and urine. To be noted: mice, iv 50 nmol/kg, 1 μL plasma in PBS, n = 6.
The next data set addresses T1, human PTHR1 (Homo sapiens, UniProt Q03431).
T1 sequence (Q03431 27-593): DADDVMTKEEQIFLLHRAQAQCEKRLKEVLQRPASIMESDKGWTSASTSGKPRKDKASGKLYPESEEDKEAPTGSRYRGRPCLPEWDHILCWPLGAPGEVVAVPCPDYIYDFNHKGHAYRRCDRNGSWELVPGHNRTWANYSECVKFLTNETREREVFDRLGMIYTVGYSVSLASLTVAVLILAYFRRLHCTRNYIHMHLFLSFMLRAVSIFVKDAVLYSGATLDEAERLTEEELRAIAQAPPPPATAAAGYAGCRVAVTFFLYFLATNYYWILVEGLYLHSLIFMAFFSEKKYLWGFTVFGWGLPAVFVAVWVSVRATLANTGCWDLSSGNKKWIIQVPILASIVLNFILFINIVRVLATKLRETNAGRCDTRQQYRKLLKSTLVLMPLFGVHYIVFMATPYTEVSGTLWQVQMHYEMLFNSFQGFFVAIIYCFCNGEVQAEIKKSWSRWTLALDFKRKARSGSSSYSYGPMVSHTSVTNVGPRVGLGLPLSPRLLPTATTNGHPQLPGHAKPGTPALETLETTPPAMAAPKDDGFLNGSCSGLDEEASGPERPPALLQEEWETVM
In words: cAMP signaling. The format is cell-based. The note with it: GP-2.3 cells; for Emax (cAMP-dependent luminescence): vehicle 1.3 ± 0.1, means ±SEM of 10 experiments.

The subject of data set [2] is PTHR1-expressing GP-2.3 cells. The data set is described as follows: Confocal microscopy of ligand internalization in GP-2.3 and GS-22A cells. The format is cell-based, human. The note with it: 100 nM; for ligand localization in GP-2.3 cells: 15 minutes at 21°C, confocal TMR fluorescence; for TMR fluorescence in parental GS-22A cells (not transfected with PTHR1): confocal microscopy. The procedure, abridged: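 GP-2.3 cells (HEK-293 with stable human PTHR1 and glosensor) and parental GS-22A cells (glosensor only) were grown on coverslips to ~75% confluence. Cells were exposed to TMR-ligand at 100 nM in HBB for 15 min at 21°C, or for 30 min at 4°C to block internalization. They were then rinsed thrice, fixed in 4% formalin for 5 min and mounted with DAPI. Confocal imaging used 405/559 nm excitation.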

The subject of data set [3] is C57BL/6J mice. The data set is described as follows: Blood ionized calcium after iv injection in mice. To be noted: iv 50 nmol/kg; for peak blood Ca^2+ increase above pre-injection (t = 0) level: n = 6 per group. The class given is in vivo, mouse.
Data set [4] concerns C57BL/6J mice. The data set is described as follows: Plasma Pi after iv injection in mice. The class given is in vivo, mouse. The note with it: iv 50 nmol/kg; for time of Pi nadir: after injection; for decline of blood phosphate (Pi) at the nadir: n = 6 per group.
Data set [5] has as its system C57BL/6J mice. The data set is described as follows: Blood 1,25. The class given is in vivo, mouse. To be noted: iv 50 nmol/kg; for blood 1,25(OH)2D relative to vehicle-injected mice: 2 hours after injection.
The test system of data set [6] is renal proximal tubule cells. The class given is in vivo, mouse. To be noted: 5 minutes (NS^TMR) or 5 or 60 minutes after iv injection.
Data set [7] concerns C57BL/6J mice. In words: Urinary fractional excretion of Ca and Pi after iv injection in mice. The note with it: iv 50 nmol/kg, spot urine. The class given is in vivo, mouse.
For data set [8] the following is noted: humans, cited from earlier work.

Take “[Lys^13(TMR), Cys^35]PTH(1-35) [PTH^TMR]”: the “last time point at which plasma TMR fluorescence was detected” value in [1] worked out at 2 h. The “Emax (cAMP-dependent luminescence)” value on human PTHR1 is given as 184 ± 12 cps × 10^−3. Moreover, in data set [2], the “ligand localization in GP-2.3 cells” value is given as “located predominantly in internalized vesicles” and the “TMR fluorescence in parental GS-22A cells (not transfected with PTHR1)” value was “No such TMR fluorescence was observed”. In addition, the “peak blood Ca^2+ increase above pre-injection (t = 0) level” value with C57BL/6J mice [3] is ~ 8%. Besides, the “time of return of blood Ca^2+ to baseline” value with C57BL/6J mice [3] (post-injection) is ≤ 24 h. For the same substance, in the data set with C57BL/6J mice [4], the “time of return of Pi to baseline” value was ≤ 4 h, the “time of Pi nadir” value came out at 1 h and the “decline of blood phosphate (Pi) at the nadir” value worked out at 27%. Further, in the data set with C57BL/6J mice [5], the “blood 1,25(OH)2D relative to vehicle-injected mice” value is “about threefold”. In addition, the “immunostained phosphorylated PKA substrate in kidney sections” value in [6] is listed as “clear staining for pPKA substrate”.

“[Lys^13(tetramethyl rhodamine {TMR}), Cys^35(PEG-20,000 Da)]PTH(1-35) [PEG-PTH^TMR]”: the “potency (EC50) relative to PTH(1-34) and PTH^TMR” value at human PTHR1 (cAMP) is “about three- to fivefold weaker”. The “Emax (cAMP-dependent luminescence)” value at human PTHR1 stood at 178 ± 14 cps × 10^−3. In the data set on C57BL/6J mice [7], the “duration of effects on urinary fractional excretion of Ca and Pi” value is “up to 24 hours”. In [2], the “ligand localization in GP-2.3 cells” value was “located predominantly in internalized vesicles” and the “TMR fluorescence in parental GS-22A cells (not transfected with PTHR1)” value is “No such TMR fluorescence was observed”. Moreover, the “peak blood Ca^2+ increase above pre-injection (t = 0) level” value with C57BL/6J mice [3] is ~ 21%. In addition, in the data set with C57BL/6J mice [3] (post-injection), the “time of peak blood Ca^2+” value worked out at 24 h and the “time of return of blood Ca^2+ to baseline” value was found to be 96 h. In the data set on C57BL/6J mice [4], the “time of Pi nadir” value is 2 h and the “decline of blood phosphate (Pi) at the nadir” value turned out to be 42%. Moreover, in the data set with C57BL/6J mice [5], the “blood 1,25(OH)2D relative to vehicle-injected mice” value is listed as “about threefold”. In addition, the “blood 1,25(OH)2D” value in the data set with C57BL/6J mice [5] (24 hours after injection) was “marked increases”. The “immunostained phosphorylated PKA substrate in kidney sections” value in data set [6] is “at least comparable to that observed with the PTH^TMR ligand”.

As for PTH(1-84), the serum half-time result in data set [8] (injected subcutaneously) is reported as “about 2.5 hours”.

As for PTH(1-34), in [8] (injected intravenously), the “half-time (t1/2) of disappearance from the circulation” value is 10 ± 0.5 min. In addition, the half-time result in data set [8] (subcutaneous injection) is “about 1 hour”.

“TMR-NNGEDHSQITKV [NS^TMR, reference compound]”: the “immunostained phosphorylated PKA substrate in kidney sections” value in data set [6] is given as “little or no green fluorescence”.
